Calls of active or inactive are those of the source. The calls are words filed in the database; no cut-off is given here.
Legend:
Rattus norvegicus [1] = species: Rattus norvegicus; assay: Ratio of IC50 against 5-LO and COX
Procedure, shortened: (§1)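 In ionophore-stimulated RBL-1 cells (2×10^6/mL, PBS with 1.0 mM Ca, 10 min compound preincubation at room temperature, 5 μM A23187 for 7 min at 37 °C), supernatant LTB₄ (5-LO) and PGF₂α (CO) were each quantified by RIA over 0.10–10.0 μM. IC50s came from linear regression, and the ratio is the 5-LO IC50 over the CO IC50.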

[2] = biological target: T1, Polyunsaturated fatty acid 5-lipoxygenase (Rattus norvegicus, UniProt P12527); assay: Inhibitory activity against 5-Lipoxygenase
T1 sequence (P12527 whole entry): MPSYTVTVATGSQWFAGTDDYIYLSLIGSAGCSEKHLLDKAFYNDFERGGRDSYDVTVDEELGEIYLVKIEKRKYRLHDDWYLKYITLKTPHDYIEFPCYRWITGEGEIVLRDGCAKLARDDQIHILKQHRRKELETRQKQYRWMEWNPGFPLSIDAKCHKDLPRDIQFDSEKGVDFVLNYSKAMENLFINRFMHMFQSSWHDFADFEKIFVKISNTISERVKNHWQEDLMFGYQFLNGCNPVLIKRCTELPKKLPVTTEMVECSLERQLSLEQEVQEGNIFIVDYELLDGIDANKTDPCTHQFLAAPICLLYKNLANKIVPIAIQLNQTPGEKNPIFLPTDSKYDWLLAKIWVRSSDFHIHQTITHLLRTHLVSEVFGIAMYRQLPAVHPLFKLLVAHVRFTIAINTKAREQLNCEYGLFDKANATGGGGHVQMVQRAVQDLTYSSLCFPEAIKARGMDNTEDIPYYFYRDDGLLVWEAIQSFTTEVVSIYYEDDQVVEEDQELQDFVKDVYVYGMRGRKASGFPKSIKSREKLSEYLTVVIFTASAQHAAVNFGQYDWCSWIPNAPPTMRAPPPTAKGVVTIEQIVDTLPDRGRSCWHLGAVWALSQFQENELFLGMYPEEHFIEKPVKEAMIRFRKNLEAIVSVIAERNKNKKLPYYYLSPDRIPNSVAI
Procedure, shortened: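 Rat basophilic leukemia RBL-1 cells were grown in suspension in MEM with 12% FBS, washed, and resuspended at 2×10^6 cells/mL in PBS pH 7.4 with 1.0 mM calcium. Compound in DMSO was preincubated 10 min at room temperature, then 5 μM A23187 was added for 7 min at 37 °C. LTB₄ in the supernatant was measured by RIA at 0.10–10.0 μM. IC50 was determined by linear regression.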

Cyclooxygenase = biological target: T2, Cyclooxygenase (Rattus norvegicus, UniProt P35355+Q63921); assay: Evaluated in vitro for its inhibitory activity against Prostaglandin G/H synthase; assay type: protein assay
T2 sequence (P35355 whole entry): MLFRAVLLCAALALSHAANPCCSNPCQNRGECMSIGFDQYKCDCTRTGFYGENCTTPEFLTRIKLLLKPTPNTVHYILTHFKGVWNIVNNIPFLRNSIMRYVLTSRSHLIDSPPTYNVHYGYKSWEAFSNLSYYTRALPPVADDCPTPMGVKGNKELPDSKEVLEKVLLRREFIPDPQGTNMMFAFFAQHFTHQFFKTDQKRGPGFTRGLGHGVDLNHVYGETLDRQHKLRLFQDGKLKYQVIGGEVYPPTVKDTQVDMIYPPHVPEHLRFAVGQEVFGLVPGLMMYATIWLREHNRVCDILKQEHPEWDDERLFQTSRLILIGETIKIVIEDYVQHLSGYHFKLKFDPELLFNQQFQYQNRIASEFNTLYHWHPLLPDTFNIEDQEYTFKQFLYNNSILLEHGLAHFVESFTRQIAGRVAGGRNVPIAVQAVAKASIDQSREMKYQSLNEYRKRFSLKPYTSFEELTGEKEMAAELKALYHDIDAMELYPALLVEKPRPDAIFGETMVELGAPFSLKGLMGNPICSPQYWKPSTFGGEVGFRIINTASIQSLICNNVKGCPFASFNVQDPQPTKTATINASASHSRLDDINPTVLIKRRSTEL
T2 sequence (Q63921 whole entry): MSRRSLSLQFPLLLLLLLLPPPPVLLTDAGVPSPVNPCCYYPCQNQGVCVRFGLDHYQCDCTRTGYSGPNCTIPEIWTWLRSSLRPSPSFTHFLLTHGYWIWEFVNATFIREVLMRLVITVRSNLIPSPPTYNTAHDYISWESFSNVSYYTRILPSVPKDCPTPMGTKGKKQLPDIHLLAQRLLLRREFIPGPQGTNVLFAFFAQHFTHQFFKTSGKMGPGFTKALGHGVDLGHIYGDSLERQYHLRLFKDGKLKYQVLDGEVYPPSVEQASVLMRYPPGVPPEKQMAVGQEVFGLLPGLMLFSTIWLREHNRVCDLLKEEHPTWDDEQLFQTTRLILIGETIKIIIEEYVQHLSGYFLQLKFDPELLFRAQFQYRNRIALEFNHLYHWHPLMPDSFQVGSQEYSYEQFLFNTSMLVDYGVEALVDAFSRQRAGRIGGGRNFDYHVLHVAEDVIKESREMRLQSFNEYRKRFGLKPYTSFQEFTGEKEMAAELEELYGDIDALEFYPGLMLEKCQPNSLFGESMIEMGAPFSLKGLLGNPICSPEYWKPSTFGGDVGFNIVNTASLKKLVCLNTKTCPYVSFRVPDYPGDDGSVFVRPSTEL

Rattus norvegicus [3] = assay: Evaluated for the antiinflammatory activity by measuring the percentage inhibition of edema in the carrageenan foot-pad edema test at the dose of 10 mg/kg; assay type: functional
Procedure, shortened: (§2)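 Male Wistar rats dosed orally (0.5% HPMC/0.2% Tween 80 or Labrafils, 10 mL/kg) 1 h before subplantar injection of 0.10 mL 1% carrageenan into right hind paw under light anesthesia. Paw volume by mercury plethysmography at challenge and 5 h later; percent inhibition ± SEM versus vehicle group. Doses 10.0 and 30.0 mg/kg po, 7-14 rats per dose.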

Rattus norvegicus [4] = assay: Evaluated for the percent rats with ulcers at the dose of 200 mg/kg (number of animals used per group in the experiment are 10 ); assay type: functional
Procedure, shortened: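 Male outbred Wistar rats (100-250 g) fasted 24 h, given compound orally in 0.5% HPMC (2 mL/kg), then denied food and water 6 more h. Killed with CO2; stomachs opened along greater curvature and scored for ulcers. Percent of rats with ulcers per dose; up to 200 mg/kg po, 10 rats per dose.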

Rattus norvegicus [5] = species: Rattus norvegicus; assay: Ratio of IC50 against 5-LO to that of CO enzyme.; procedure, shortened: as §1
Rattus norvegicus [6] = assay: Evaluated for the antiinflammatory activity by measuring the dose (po) which inhibited Mycobacterium induced foot-pad edema in rats; assay type: functional
Rattus norvegicus [7] = assay: Evaluated for the antiinflammatory activity by measuring the percentage inhibition of edema in the carrageenan foot-pad edema test at the dose of 30 mg/kg; assay type: functional; procedure, shortened: as §2
[8] = biological target: T1, Polyunsaturated fatty acid 5-lipoxygenase; assay: Evaluated in vitro for its inhibitory activity against 5-lipoxygenase
[9] = biological target: T1, Polyunsaturated fatty acid 5-lipoxygenase; assay: Evaluated in vitro for its inhibitory activity against 5-lipoxygenase; N=Inactive, <50% inhibition at 10 uM concentration
Procedure, shortened: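 RBL-1 cells grown in MEM + 12% FBS, washed in PBS pH 7.4, resuspended at 2×10^6 cells/mL in PBS with 1.0 mM calcium. Preincubated 10 min at room temperature with compound in DMSO, then stimulated with A23187 (5 μM) 7 min at 37 °C; stopped on ice. Supernatant LTB4 by radioimmunoassay.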

[10] = biological target: Cyclooxygenase (Rattus norvegicus) (UniProt P35355+Q63921); assay: Inhibitory activity against Prostaglandin G/H synthase at 10 uM; assay type: protein assay
Procedure, shortened: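 Cyclooxygenase read-out in RBL-1 cells (2×10^6 cells/mL in PBS with 1.0 mM calcium): 10 min room-temperature preincubation with compound in DMSO, A23187 (5 μM) stimulation 7 min at 37 °C, ice stop. Supernatant PGF2α by radioimmunoassay; percent inhibition at a 10 μM screening concentration.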

Rattus norvegicus [11] = assay: Compound was evaluated for the antiinflammatory activity by measuring the percentage inhibition of edema in the carrageenan foot-pad edema test at the dose of 30 mg/kg; N=Inactive, <25% inhibition; assay type: functional, organism-based; set-up: dose 30 mg/kg; procedure, shortened: as §2

| Compound | IC50 (Cyclooxygenase) | Ratio (Rattus norvegicus [5]) | IC50 [8] | IC50 [9] | other results |
| --- | --- | --- | --- | --- | --- |
| CC(C)(C)c1cc(-c2nsc(NC#N)n2)cc(C(C)(C)C)c1O.C[N+](C)(C)CC[O-] | 11 nM | – | – | – | Ratio (Rattus norvegicus [1]): 173; IC50 [2]: 1900 nM |
| CSC(=N)Nc1nc(-c2cc(C(C)(C)C)c(O)c(C(C)(C)C)c2)ns1.Cl | 170 nM | 7.1 | 1200 nM | – | inhibition in vivo at 10 mg/kg (Rattus norvegicus [3]): 30.7%; Activity (Rattus norvegicus [4]): 0%; ID40 (Rattus norvegicus [6]): 7.3 mg/kg; inhibition in vivo at 30 mg/kg (Rattus norvegicus [7]): 41.4% |
| CC(=N)Nc1nc(-c2cc(C(C)(C)C)c(O)c(C(C)(C)C)c2)ns1.Cl | – | – | – | Inactive | – |
| C/N=C(\N)Nc1nc(-c2cc(C(C)(C)C)c(O)c(C(C)(C)C)c2)ns1.Cl | 4400 nM | 0.084 | 370 nM | – | inhibition in vivo at 10 mg/kg (Rattus norvegicus [3]): 18%; Activity (Rattus norvegicus [4]): 0%; ID40 (Rattus norvegicus [6]): 6 mg/kg; inhibition in vivo at 30 mg/kg (Rattus norvegicus [7]): 38.9% |
| CNCc1noc(-c2cc(C(C)(C)C)c(O)c(C(C)(C)C)c2)n1 | – | – | – | Inactive | inhibition [10]: 78% |
| CC(=O)Nc1noc(-c2cc(C(C)(C)C)c(O)c(C(C)(C)C)c2)n1 | – | – | – | Inactive | inhibition (Rattus norvegicus [11]): inactive |
| CC(C)(C)c1cc(-c2nsc(N=C(N)N)n2)cc(C(C)(C)C)c1O.Cl | 1600 nM | 0.088 | 140 nM | – | inhibition in vivo at 10 mg/kg (Rattus norvegicus [3]): 46.1%; Activity (Rattus norvegicus [4]): 0%; ID40 (Rattus norvegicus [6]): 5.1 mg/kg; inhibition in vivo at 30 mg/kg (Rattus norvegicus [7]): 61.3% |
| CC(C)(C)c1cc(-c2noc(O)n2)cc(C(C)(C)C)c1O | 4700 nM | – | – | Inactive | – |
| Cc1nc(-c2cc(C(C)(C)C)c(O)c(C(C)(C)C)c2)no1 | 300 nM | 7.7 | – | – | – |
| Cc1ccc(S(=O)(=O)c2nc(-c3cc(C(C)(C)C)c(O)c(C(C)(C)C)c3)ns2)cc1 | – | – | – | Inactive | – |
| CC(C)(C)c1cc(-c2nsc(CN)n2)cc(C(C)(C)C)c1O.Cl | 87 nM | 30 | 2600 nM | – | – |
| CC(C)(C)c1cc(-c2nc(=S)o[nH]2)cc(C(C)(C)C)c1O | – | – | 3400 nM | – | – |
| CC(C)(C)c1cc(-c2noc(S)n2)cc(C(C)(C)C)c1O | 50 nM | 68 | – | – | – |

Reference: ChEMBL document CHEMBL1125307, “Novel 1,2,4-oxadiazoles and 1,2,4-thiadiazoles as dual 5-lipoxygenase and cyclooxygenase inhibitors” (J Med Chem, 1992)
